# Test results published in PMC12166256 (Clinical Pharmacology and Therapeutics, 2025).
# Assay: MAD study: safety and tolerability
# Format: in vivo, human
# Details: for Abdominal pain TEAE, events / Abdominal pain TEAE, participants / Alanine aminotransferase increased TEAE, events / Alanine aminotransferase increased TEAE, participants / Any event TEAE, events / Any event TEAE, participants / Constipation TEAE, events / Constipation TEAE, participants / Diarrhea TEAE, events / Diarrhea TEAE, participants / Dry skin TEAE, events / Dry skin TEAE, participants / Dysgeusia TEAE, events / Dysgeusia TEAE, participants / Gastrointestinal disorders TEAE, events / Gastrointestinal disorders TEAE, participants / General disorders and administration site conditions TEAE, events / General disorders and administration site conditions TEAE, participants / Headache TEAE, events / Headache TEAE, participants / Injury, poisoning, and procedural complications TEAE, events / Injury, poisoning, and procedural complications TEAE, participants / Investigations TEAE, events / Investigations TEAE, participants / Medical device site reaction TEAE, events / Medical device site reaction TEAE, participants / Musculoskeletal and connective tissue disorders TEAE, events / Musculoskeletal and connective tissue disorders TEAE, participants / Nasal dryness TEAE, events / Nasal dryness TEAE, participants / Neck pain TEAE, events / Neck pain TEAE, participants / Nervous system disorders TEAE, events / Nervous system disorders TEAE, participants / Oropharyngeal pain TEAE, events / Oropharyngeal pain TEAE, participants / Reproductive system and breast disorders TEAE, events / Reproductive system and breast disorders TEAE, participants / Respiratory, thoracic, and mediastinal disorders TEAE, events / Respiratory, thoracic, and mediastinal disorders TEAE, participants / Skin and subcutaneous tissue disorders TEAE, events / Skin and subcutaneous tissue disorders TEAE, participants / Sneezing TEAE, events / Sneezing TEAE, participants / Testicular mass TEAE, events / Testicular mass TEAE, participants / Wound TEAE, events / Wound TEAE, participants: N = 8
# Procedure, shortened: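 Healthy males aged 18–55 with BMI 18–30 kg/m² were followed through dosing and a 6–8-day follow-up. Checks: physical examination, clinical laboratory tests, vital signs and 12-lead ECG, with adverse events coded in MedDRA. Events of special interest: ALT ≥2×ULN, QTcF ≥500 ms, Grade ≥2 photosensitivity, symptomatic overdose. Treatment-emergent events were summarised descriptively by organ class, preferred term and dose level for all exposed participants.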
smiles,measurement,setting,value
CN1C(=O)c2cccc(OC(F)F)c2[C@H]2C[C@@H]1c1nc3ccc(-c4cnc(C5(N)CCC5)nc4)cc3n12 [Balinatunfib],"Grade ≥ 3 TEAE, treatment-emergent SAEs, TEAEs leading to discontinuation",MAD,No participants
same,"Abdominal pain TEAE, events",MAD 100 mg BID,0
same,"Abdominal pain TEAE, participants",MAD 100 mg BID,0 n (%)
same,"Alanine aminotransferase increased TEAE, events",MAD 100 mg BID,0
same,"Alanine aminotransferase increased TEAE, participants",MAD 100 mg BID,0 n (%)
same,"Any event TEAE, events",MAD 100 mg BID,3
same,"Any event TEAE, participants",MAD 100 mg BID,2 (25.0) n (%)
same,"Constipation TEAE, events",MAD 100 mg BID,0
same,"Constipation TEAE, participants",MAD 100 mg BID,0 n (%)
same,"Diarrhea TEAE, events",MAD 100 mg BID,0
same,"Diarrhea TEAE, participants",MAD 100 mg BID,0 n (%)
same,"Dry skin TEAE, events",MAD 100 mg BID,0
same,"Dry skin TEAE, participants",MAD 100 mg BID,0 n (%)
same,"Dysgeusia TEAE, events",MAD 100 mg BID,0
same,"Dysgeusia TEAE, participants",MAD 100 mg BID,0 n (%)
same,"Gastrointestinal disorders TEAE, events",MAD 100 mg BID,0
same,"Gastrointestinal disorders TEAE, participants",MAD 100 mg BID,0 n (%)
same,"General disorders and administration site conditions TEAE, events",MAD 100 mg BID,0
same,"General disorders and administration site conditions TEAE, participants",MAD 100 mg BID,0 n (%)
same,"Headache TEAE, events",MAD 100 mg BID,0
same,"Headache TEAE, participants",MAD 100 mg BID,0 n (%)
same,"Injury, poisoning, and procedural complications TEAE, events",MAD 100 mg BID,0
same,"Injury, poisoning, and procedural complications TEAE, participants",MAD 100 mg BID,0 n (%)
same,"Investigations TEAE, events",MAD 100 mg BID,0
same,"Investigations TEAE, participants",MAD 100 mg BID,0 n (%)
same,"Medical device site reaction TEAE, events",MAD 100 mg BID,0
same,"Medical device site reaction TEAE, participants",MAD 100 mg BID,0 n (%)
same,"Musculoskeletal and connective tissue disorders TEAE, events",MAD 100 mg BID,0
same,"Musculoskeletal and connective tissue disorders TEAE, participants",MAD 100 mg BID,0 n (%)
same,"Nasal dryness TEAE, events",MAD 100 mg BID,0
same,"Nasal dryness TEAE, participants",MAD 100 mg BID,0 n (%)
same,"Neck pain TEAE, events",MAD 100 mg BID,0
same,"Neck pain TEAE, participants",MAD 100 mg BID,0 n (%)
same,"Nervous system disorders TEAE, events",MAD 100 mg BID,0
same,"Nervous system disorders TEAE, participants",MAD 100 mg BID,0 n (%)
same,"Oropharyngeal pain TEAE, events",MAD 100 mg BID,1
same,"Oropharyngeal pain TEAE, participants",MAD 100 mg BID,1 (12.5) n (%)
same,"Reproductive system and breast disorders TEAE, events",MAD 100 mg BID,1
same,"Reproductive system and breast disorders TEAE, participants",MAD 100 mg BID,1 (12.5) n (%)
same,"Respiratory, thoracic, and mediastinal disorders TEAE, events",MAD 100 mg BID,2
same,"Respiratory, thoracic, and mediastinal disorders TEAE, participants",MAD 100 mg BID,2 (25.0) n (%)
same,"Skin and subcutaneous tissue disorders TEAE, events",MAD 100 mg BID,0
same,"Skin and subcutaneous tissue disorders TEAE, participants",MAD 100 mg BID,0 n (%)
same,"Sneezing TEAE, events",MAD 100 mg BID,1
same,"Sneezing TEAE, participants",MAD 100 mg BID,1 (12.5) n (%)
same,"Testicular mass TEAE, events",MAD 100 mg BID,1
same,"Testicular mass TEAE, participants",MAD 100 mg BID,1 (12.5) n (%)
same,"Wound TEAE, events",MAD 100 mg BID,0
same,"Wound TEAE, participants",MAD 100 mg BID,0 n (%)
same,"Abdominal pain TEAE, events",MAD 100 mg QD,1
same,"Abdominal pain TEAE, participants",MAD 100 mg QD,1 (12.5) n (%)
same,"Alanine aminotransferase increased TEAE, events",MAD 100 mg QD,3
same,"Alanine aminotransferase increased TEAE, participants",MAD 100 mg QD,3 (37.5) n (%)
same,"Any event TEAE, events",MAD 100 mg QD,9
same,"Any event TEAE, participants",MAD 100 mg QD,4 (50.0) n (%)
same,"Constipation TEAE, events",MAD 100 mg QD,0
same,"Constipation TEAE, participants",MAD 100 mg QD,0 n (%)
same,"Diarrhea TEAE, events",MAD 100 mg QD,2
same,"Diarrhea TEAE, participants",MAD 100 mg QD,2 (25.0) n (%)
same,"Dry skin TEAE, events",MAD 100 mg QD,0
same,"Dry skin TEAE, participants",MAD 100 mg QD,0 n (%)
same,"Dysgeusia TEAE, events",MAD 100 mg QD,0
same,"Dysgeusia TEAE, participants",MAD 100 mg QD,0 n (%)
same,"Gastrointestinal disorders TEAE, events",MAD 100 mg QD,3
same,"Gastrointestinal disorders TEAE, participants",MAD 100 mg QD,2 (25.0) n (%)
same,"General disorders and administration site conditions TEAE, events",MAD 100 mg QD,0
same,"General disorders and administration site conditions TEAE, participants",MAD 100 mg QD,0 n (%)
same,"Headache TEAE, events",MAD 100 mg QD,1
same,"Headache TEAE, participants",MAD 100 mg QD,1 (12.5) n (%)
same,"Injury, poisoning, and procedural complications TEAE, events",MAD 100 mg QD,1
same,"Injury, poisoning, and procedural complications TEAE, participants",MAD 100 mg QD,1 (12.5) n (%)
same,"Investigations TEAE, events",MAD 100 mg QD,3
same,"Investigations TEAE, participants",MAD 100 mg QD,3 (37.5) n (%)
same,"Medical device site reaction TEAE, events",MAD 100 mg QD,0
same,"Medical device site reaction TEAE, participants",MAD 100 mg QD,0 n (%)
same,"Musculoskeletal and connective tissue disorders TEAE, events",MAD 100 mg QD,1
same,"Musculoskeletal and connective tissue disorders TEAE, participants",MAD 100 mg QD,1 (12.5) n (%)
same,"Nasal dryness TEAE, events",MAD 100 mg QD,0
same,"Nasal dryness TEAE, participants",MAD 100 mg QD,0 n (%)
same,"Neck pain TEAE, events",MAD 100 mg QD,1
same,"Neck pain TEAE, participants",MAD 100 mg QD,1 (12.5) n (%)
same,"Nervous system disorders TEAE, events",MAD 100 mg QD,1
same,"Nervous system disorders TEAE, participants",MAD 100 mg QD,1 (12.5) n (%)
same,"Oropharyngeal pain TEAE, events",MAD 100 mg QD,0
same,"Oropharyngeal pain TEAE, participants",MAD 100 mg QD,0 n (%)
same,"Reproductive system and breast disorders TEAE, events",MAD 100 mg QD,0
same,"Reproductive system and breast disorders TEAE, participants",MAD 100 mg QD,0 n (%)
same,"Respiratory, thoracic, and mediastinal disorders TEAE, events",MAD 100 mg QD,0
same,"Respiratory, thoracic, and mediastinal disorders TEAE, participants",MAD 100 mg QD,0 n (%)
same,"Skin and subcutaneous tissue disorders TEAE, events",MAD 100 mg QD,0
same,"Skin and subcutaneous tissue disorders TEAE, participants",MAD 100 mg QD,0 n (%)
same,"Sneezing TEAE, events",MAD 100 mg QD,0
same,"Sneezing TEAE, participants",MAD 100 mg QD,0 n (%)
same,"Testicular mass TEAE, events",MAD 100 mg QD,0
same,"Testicular mass TEAE, participants",MAD 100 mg QD,0 n (%)
same,"Wound TEAE, events",MAD 100 mg QD,1
same,"Wound TEAE, participants",MAD 100 mg QD,1 (12.5) n (%)
same,"Abdominal pain TEAE, events",MAD 200 mg BID,0
same,"Abdominal pain TEAE, participants",MAD 200 mg BID,0 n (%)
